Measured values reported in ChEMBL document CHEMBL1949601, “γ-Carbolines: a novel class of cannabinoid agonists with high aqueous solubility and restricted CNS penetration” (Bioorg Med Chem Lett, 2012).
Converted amounts (≈) assume the structure as drawn.

Columns and labels:
[1] = Ratio of drug uptake in brain to plasma of Sprague-Dawley rat at 1 mg/kg, sc; type: ADME, organism-based; parameters: dose 1 mg/kg, route subcutaneous; settings: read-out: BPR
[2] = Dissociation constant, pKa of the compound; type: physicochemical
[3] = target: Voltage-gated inwardly rectifying potassium channel KCNH2 (Homo sapiens, UniProt Q12809); assay: Inhibition of human Erg by voltage ion flux electrophysiological assay
Cannabinoid receptor 1 [4] = target: T1, Cannabinoid receptor 1 (Homo sapiens, UniProt P21554); assay: Displacement of [3H]-CP55,940 from human CB1 receptor expressed in HEK293 cells; type: cell-based
Cannabinoid receptor 1 [5] = target: T1, Cannabinoid receptor 1; assay: Agonist activity at human CB1 receptor expressed in HEK293 EBNA cells by [35S]GTPgamma binding assay; type: functional, cell-based
[6] = Metabolic stability in human liver microsomes; type: ADME, Microsome; settings: read-out: Stability
[7] = Aqueous solubility of the compound at pH 7.4; type: physicochemical
Cannabinoid receptor 1 [8] = target: T1, Cannabinoid receptor 1; assay: Partial agonist activity at human CB1 receptor expressed in HEK293 EBNA cells by [35S]GTPgamma binding assay; type: functional, cell-based
Summary of the method: (§1)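 Membranes from HEK293 EBNA cells stably transfected with cloned human CB1; agonism read out as [35S]GTPγS binding, EC50 determined; Emax expressed relative to Win55,212-2 as reference agonist. Mean of at least 2 independent measurements.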

Cannabinoid receptor 1 [9] = target: T1, Cannabinoid receptor 1; assay: Partial agonist activity at human CB1 receptor expressed in HEK293 EBNA cells by [35S]GTPgamma binding assay relative to Win55,212-2; type: functional, cell-based; summary of the method: as §1
Cannabinoid receptor 2 = Cannabinoid receptor 2 (Homo sapiens, UniProt P34972); assay: Binding affinity to human CB2 receptor
[10] = target: Cannabinoid receptor 1 (Rattus norvegicus) (UniProt P20272); assay: Agonist activity at CB1 receptor in rat brain tissue relative to control; type: functional, tissue-based
Cannabinoid receptor 1 [11] = target: Cannabinoid receptor 1 (Rattus norvegicus, UniProt P20272); assay: Agonist activity at CB1 receptor in rat brain tissue; type: functional, tissue-based
[12] = Apparent permeability across human Caco2 cells; type: ADME, cell-based; settings: Caco-2
[13] = Metabolic stability in rat liver microsomes; type: ADME, Microsome; settings: read-out: Stability

T1 sequence (P21554 whole entry): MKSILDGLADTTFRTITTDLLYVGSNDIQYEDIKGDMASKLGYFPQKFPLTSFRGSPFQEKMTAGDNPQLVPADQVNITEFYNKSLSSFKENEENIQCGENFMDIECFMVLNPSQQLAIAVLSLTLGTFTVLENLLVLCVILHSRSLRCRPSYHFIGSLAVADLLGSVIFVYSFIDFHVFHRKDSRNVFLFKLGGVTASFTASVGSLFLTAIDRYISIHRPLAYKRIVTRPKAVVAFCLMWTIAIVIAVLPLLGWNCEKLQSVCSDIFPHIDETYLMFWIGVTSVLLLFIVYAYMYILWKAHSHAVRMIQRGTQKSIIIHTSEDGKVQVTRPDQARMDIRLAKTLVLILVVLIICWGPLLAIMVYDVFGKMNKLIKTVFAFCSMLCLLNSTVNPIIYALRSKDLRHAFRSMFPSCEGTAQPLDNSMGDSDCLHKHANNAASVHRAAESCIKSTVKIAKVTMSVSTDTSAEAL
Sequence of Voltage-gated inwardly rectifying potassium channel KCNH2 (Q12809 whole entry): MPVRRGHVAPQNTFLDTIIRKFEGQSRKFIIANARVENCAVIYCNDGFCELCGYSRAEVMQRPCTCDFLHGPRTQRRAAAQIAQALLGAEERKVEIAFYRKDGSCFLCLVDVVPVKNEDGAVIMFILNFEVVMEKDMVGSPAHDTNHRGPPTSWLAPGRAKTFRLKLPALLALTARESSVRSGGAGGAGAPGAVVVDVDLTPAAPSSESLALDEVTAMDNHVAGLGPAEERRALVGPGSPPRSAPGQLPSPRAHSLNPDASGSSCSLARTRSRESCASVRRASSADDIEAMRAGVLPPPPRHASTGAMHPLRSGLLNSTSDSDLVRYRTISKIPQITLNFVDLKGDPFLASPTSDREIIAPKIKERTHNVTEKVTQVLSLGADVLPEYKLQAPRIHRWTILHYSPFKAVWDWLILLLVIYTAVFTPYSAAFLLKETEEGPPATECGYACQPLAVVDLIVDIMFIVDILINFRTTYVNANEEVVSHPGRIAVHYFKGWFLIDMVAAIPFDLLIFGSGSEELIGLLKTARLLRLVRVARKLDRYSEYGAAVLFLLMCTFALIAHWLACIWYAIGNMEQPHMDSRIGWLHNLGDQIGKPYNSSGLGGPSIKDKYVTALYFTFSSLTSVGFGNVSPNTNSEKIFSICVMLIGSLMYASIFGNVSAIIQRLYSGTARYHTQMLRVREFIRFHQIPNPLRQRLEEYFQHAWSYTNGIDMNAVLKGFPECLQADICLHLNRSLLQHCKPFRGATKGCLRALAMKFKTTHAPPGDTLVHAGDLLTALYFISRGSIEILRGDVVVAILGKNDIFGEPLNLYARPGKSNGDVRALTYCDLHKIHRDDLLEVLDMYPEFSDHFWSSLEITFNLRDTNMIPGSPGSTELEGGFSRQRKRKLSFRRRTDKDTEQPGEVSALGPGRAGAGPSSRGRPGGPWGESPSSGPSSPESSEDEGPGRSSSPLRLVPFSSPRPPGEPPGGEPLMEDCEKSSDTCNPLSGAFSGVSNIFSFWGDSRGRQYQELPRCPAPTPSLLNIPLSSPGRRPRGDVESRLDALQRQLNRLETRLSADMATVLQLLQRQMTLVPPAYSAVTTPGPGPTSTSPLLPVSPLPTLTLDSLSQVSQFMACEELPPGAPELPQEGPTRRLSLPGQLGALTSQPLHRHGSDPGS
Sequence of Cannabinoid receptor 2 (P34972 whole entry): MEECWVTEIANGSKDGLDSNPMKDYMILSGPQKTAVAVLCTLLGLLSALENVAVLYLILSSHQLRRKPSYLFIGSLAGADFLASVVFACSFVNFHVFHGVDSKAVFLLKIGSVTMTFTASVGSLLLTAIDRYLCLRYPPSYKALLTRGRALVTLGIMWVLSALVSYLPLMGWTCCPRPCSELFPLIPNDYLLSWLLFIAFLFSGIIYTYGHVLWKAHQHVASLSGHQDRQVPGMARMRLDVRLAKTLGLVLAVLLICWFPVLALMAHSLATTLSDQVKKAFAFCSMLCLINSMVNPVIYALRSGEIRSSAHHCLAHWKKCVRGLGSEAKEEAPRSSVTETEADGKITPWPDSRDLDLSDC
Sequence of Cannabinoid receptor 1 (Rattus norvegicus) (P20272 whole entry): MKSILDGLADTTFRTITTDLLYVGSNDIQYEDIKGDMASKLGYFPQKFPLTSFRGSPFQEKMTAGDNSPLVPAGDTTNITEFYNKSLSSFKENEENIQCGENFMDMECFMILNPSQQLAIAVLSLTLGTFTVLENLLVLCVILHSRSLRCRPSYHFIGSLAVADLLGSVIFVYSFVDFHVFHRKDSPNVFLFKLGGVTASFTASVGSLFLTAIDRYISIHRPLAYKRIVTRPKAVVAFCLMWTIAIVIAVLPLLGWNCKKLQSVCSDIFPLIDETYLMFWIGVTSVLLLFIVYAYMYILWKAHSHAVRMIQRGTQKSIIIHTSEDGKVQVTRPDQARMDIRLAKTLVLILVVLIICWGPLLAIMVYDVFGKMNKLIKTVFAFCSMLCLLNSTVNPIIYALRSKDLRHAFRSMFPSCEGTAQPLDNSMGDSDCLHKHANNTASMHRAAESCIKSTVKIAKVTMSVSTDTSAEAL
Sequence of Cannabinoid receptor 1 (Rattus norvegicus, UniProt P20272) (P20272 whole entry): as above

Work on CCCCCCC(C)(C)c1cc(O)c2c(c1)OC(C)(C)[C@@H]1CC=C(C(=O)O)C[C@@H]21 [LENABASUM] yielded a Kp [1] of 0.3.

CCS(=O)(=O)n1c2c(c3cc(C(=O)N4CCC(C)CC4)ccc31)CN(C1CCOC1)CC2 (stereo not given) gave a pKa [2] of 5.9, an IC50 [3] of 25 µM and a Ki (Cannabinoid receptor 1 [4]) of 197 nM.

CC1CCN(C(=O)c2ccc3c(c2)c2c(n3S(=O)(=O)C(C)C)CCN(C3CCOCC3)C2)CC1 gave an EC50 (Cannabinoid receptor 1 [5]) of 150 nM and a Ki (Cannabinoid receptor 1 [4]) of 170 nM.

In the case of C=CCn1c2c(c3cc(C(=O)N4CCC(C)CC4)ccc31)CN(CC1CCCC1)CC2, the EC50 (Cannabinoid receptor 1 [5]) is reported as 115 nM and the microsomal CLint [6] is reported as greater than 300 µL/min/mg.

C=CCn1c2c(c3cc(C(=O)N4CCC(C)CC4)ccc31)CN(C1CCCCC1)CC2 gave an EC50 (Cannabinoid receptor 1 [5]) of 60 nM, a microsomal CLint [6] of 135 µL/min/mg and a Ki (Cannabinoid receptor 1 [4]) of 56 nM.

In the case of CC1CCN(C(=O)c2ccc3c(c2)c2c(n3S(=O)(=O)n3ccnc3)CCN(C3CCOCC3)C2)CC1, the Ki (Cannabinoid receptor 1 [4]) is reported as 592 nM.

In the case of CCCS(=O)(=O)n1c2c(c3cc(C(=O)N4CCC(C)CC4)ccc31)CN(C1CCOCC1)CC2, the EC50 (Cannabinoid receptor 1 [5]) is reported as 129 nM, the pKa [2] is reported as 7.3 and the IC50 [3] is reported as 2 µM. For the same compound, the Ki (Cannabinoid receptor 1 [4]) was 115 nM.

In the case of CC1CCN(C(=O)c2ccc3c(c2)c2c(n3S(=O)(=O)N(C)C)CCN(C3CCOCC3)C2)CC1, the EC50 (Cannabinoid receptor 1 [5]) is reported as 71 nM and the Ki (Cannabinoid receptor 1 [4]) is reported as 110 nM.

For CC1CCN(C(=O)c2ccc3c(c2)c2c(n3S(C)(=O)=O)CCN(C3CCOCC3)C2)CC1, the EC50 (Cannabinoid receptor 1 [5]) was 473 nM and the Ki (Cannabinoid receptor 1 [4]) was 239 nM.

With CC1CCN(C(=O)c2ccc3[nH]c4c(c3c2)CN(C2CCCC2)CC4)CC1 the EC50 (Cannabinoid receptor 1 [5]) was 4250 nM and the Ki (Cannabinoid receptor 1 [4]) was 264 nM.

For C=CCn1c2c(c3cc(C(=O)N4CCC(C)CC4)ccc31)CN(C1CCOCC1)CC2, the EC50 (Cannabinoid receptor 1 [5]) was 60 nM and the microsomal CLint [6] was 42 µL/min/mg.

For CCCS(=O)(=O)n1c2c(c3cc(C(=O)N4CCC(C)CC4)ccc31)CN(C1CCCC1)CC2, the EC50 (Cannabinoid receptor 1 [5]) was 22 nM and the Ki (Cannabinoid receptor 1 [4]) was 22 nM.

For CC1CCN(C(=O)c2ccc3c(c2)c2c(n3C)CCN(C3CCOCC3)C2)CC1, the IC50 [3] was 2.6 µM and the Ki (Cannabinoid receptor 1 [4]) was 76 nM.

With CCCCCc1cc(O)c2c(c1)OC(C)(C)[C@@H]1CCC(C)=C[C@@H]21 [DRONABINOL] the solubility [7] was less than 10 µg/mL and the Kp [1] was 1.

CC1CCN(C(=O)c2ccc3c(c2)c2c(n3C(=O)N(C)C)CCN(C3CCOCC3)C2)CC1 showed a Ki (Cannabinoid receptor 1 [4]) of 2380 nM.

For CCCC(=O)n1c2c(c3cc(C(=O)N4CCC(C)CC4)ccc31)CN(C1CCOCC1)CC2, the EC50 (Cannabinoid receptor 1 [8]) was 117 nM, the Emax (Cannabinoid receptor 1 [9]) was 17% and the Ki (Cannabinoid receptor 1 [4]) was 102 nM.

With C=CCn1c2c(c3cc(C(=O)N4CCC(C)CC4)ccc31)CN(C1CCCC1)CC2 the EC50 (Cannabinoid receptor 1 [5]) was 33 nM, the microsomal CLint [6] was 93 µL/min/mg and the Ki (Cannabinoid receptor 1 [4]) was 9 nM.

In the case of CCS(=O)(=O)n1c2c(c3cc(C(=O)N4CCC(C)CC4)ccc31)CN(C1CCCC1)CC2, the EC50 (Cannabinoid receptor 1 [5]) is reported as 11 nM and the Ki (Cannabinoid receptor 1 [4]) is reported as 17 nM.

Compound C=CCn1c2c(c3cc(C(=O)N4CCC(C)CC4)ccc31)CN(Cc1ccccn1)CC2 has an EC50 (Cannabinoid receptor 1 [5]) of 5420 nM.

For C=CCn1c2c(c3cc(C(=O)N4CCC(C)CC4)ccc31)CN(C1CCSC1)CC2 (stereo not given), the EC50 (Cannabinoid receptor 1 [5]) was 5 nM and the microsomal CLint [6] was greater than 300 µL/min/mg.

For Cn1c2c(c3cc(C(=O)N4CCCCC4)ccc31)CN(C1CCOCC1)CC2, the IC50 [3] was 18 µM and the Ki (Cannabinoid receptor 1 [4]) was 226 nM.

CC1CCN(C(=O)c2ccc3c(c2)c2c(n3S(C)(=O)=O)CCN(C3CCCC3)C2)CC1 showed an EC50 (Cannabinoid receptor 1 [5]) of 50 nM and a Ki (Cannabinoid receptor 1 [4]) of 36 nM.

With C=CCn1c2c(c3cc(C(=O)N4CCC(C)CC4)ccc31)CN(Cc1cccnc1)CC2 the EC50 (Cannabinoid receptor 1 [5]) was greater than 14000 nM and the microsomal CLint [6] was greater than 300 µL/min/mg.

CCCCCOc1ccc(C(=O)c2cccc3ccccc23)c2ccccc12 showed a solubility [7] of less than 10 µg/mL, a Kp [1] of 0.04 and a Ki (Cannabinoid receptor 2) of 19 nM.

For CCn1c2c(c3cc(C(=O)N4CCC(C)CC4)ccc31)CN(C1CCCC1)CC2, the EC50 (Cannabinoid receptor 1 [5]) was 63 nM and the Ki (Cannabinoid receptor 1 [4]) was 34 nM.

CCCn1c2c(c3cc(C(=O)N4CCC(C)CC4)ccc31)CN(C1CCOCC1)CC2 gave an EC50 (Cannabinoid receptor 1 [5]) of 103 nM and a Ki (Cannabinoid receptor 1 [4]) of 58 nM.

For C=CCn1c2c(c3cc(C(=O)N4CCC(C)CC4)ccc31)CN(CC1CC1)CC2, the solubility [7] was 3300 µg/mL (≈ 8430 µM), the Emax [10] was 47% and the EC50 (Cannabinoid receptor 1 [5]) was 768 nM. It also gave a microsomal CLint [6] of 66 µL/min/mg, a Ki (Cannabinoid receptor 1 [4]) of 143 nM and an EC50 (Cannabinoid receptor 1 [11]) of 1440 nM. For the same compound, the Kp [1] was 0.74, the Papp [12] was 3 ×10⁻⁶ cm/s and the microsomal CLint [13] was greater than 300 µL/min/mg. The Ki (Cannabinoid receptor 2) was 14 nM.

CCOc1ccc(Cn2c3c(c4cc(C(=O)N5CCC(C)CC5)ccc42)CN(C2CCOCC2)CC3)cc1 showed an EC50 (Cannabinoid receptor 1 [5]) of 53 nM and a Ki (Cannabinoid receptor 1 [4]) of 51 nM.

CCCS(=O)(=O)n1c2c(c3cc(C(=O)N4CCC(C)CC4)ccc31)CN(C1CCOC1)CC2 (stereo not given) showed a pKa [2] of 5.8 and a Ki (Cannabinoid receptor 1 [4]) of 320 nM.

CC1CCN(C(=O)c2ccc3c(c2)c2c(n3C)CCN(C3CCCC3)C2)CC1 showed an EC50 (Cannabinoid receptor 1 [5]) of 77 nM and a Ki (Cannabinoid receptor 1 [4]) of 32 nM.

Work on C=CCn1c2c(c3cc(C(=O)N4CCC(C)CC4)ccc31)CN(Cc1ccncc1)CC2 yielded an EC50 (Cannabinoid receptor 1 [5]) of 1360 nM and a microsomal CLint [6] greater than 300 µL/min/mg.

CCCn1c2c(c3cc(C(=O)N4CCC(C)CC4)ccc31)CN(C1CCCC1)CC2 gave an EC50 (Cannabinoid receptor 1 [5]) of 45 nM and a Ki (Cannabinoid receptor 1 [4]) of 15 nM.

For CCNS(=O)(=O)n1c2c(c3cc(C(=O)N4CCC(C)CC4)ccc31)CN(C1CCOCC1)CC2, the Ki (Cannabinoid receptor 1 [4]) was 424 nM.

Compound C=CCn1c2c(c3cc(C(=O)N4CCC(C)CC4)ccc31)CN(Cc1ccccc1)CC2 has an EC50 (Cannabinoid receptor 1 [5]) of 103 nM and a microsomal CLint [6] greater than 300 µL/min/mg.

Compound CC1CCN(C(=O)c2ccc3c(c2)c2c(n3S(=O)(=O)c3ccccc3)CCN(C3CCOCC3)C2)CC1 has an EC50 (Cannabinoid receptor 1 [5]) of 59 nM and a Ki (Cannabinoid receptor 1 [4]) of 31 nM.

In the case of CC1CCN(C(=O)c2ccc3c(c2)c2c(n3S(=O)(=O)N(C)C)CCN(C3CCCC3)C2)CC1, the EC50 (Cannabinoid receptor 1 [5]) is reported as 26 nM and the Ki (Cannabinoid receptor 1 [4]) is reported as 22 nM.

With CCOc1ccc(Cc2nc3cc(N(C)S(=O)(=O)c4cccs4)ccc3n2CC2CCCCC2)nc1 the solubility [7] was less than 10 µg/mL, the EC50 (Cannabinoid receptor 1 [5]) was 6 nM and the microsomal CLint [6] was greater than 300 µL/min/mg. For the same compound, the Ki (Cannabinoid receptor 1 [4]) was 3 nM, the Kp [1] was 0.07 and the Papp [12] was 0.6 ×10⁻⁶ cm/s. For the same compound, the microsomal CLint [13] was greater than 300 µL/min/mg and the Ki (Cannabinoid receptor 2) was 0.56 nM.
